Experimental data taken from ChEMBL document CHEMBL4038284, “Synthesis of novel quinoline-based 4,5-dihydro-1H-pyrazoles as potential anticancer, antifungal, antibacterial and antiprotozoal agents” (Eur J Med Chem, 2017).
≈ marks a conversion by molar mass, not a printed value. Calls of active or inactive are those of the source. The calls are words filed in the database; no cut-off is given here.

Legend:
Plasmodium falciparum = test: Antiplasmodial activity against chloroquine-sensitive Plasmodium falciparum 3D7 assessed as reduction in parasitic LDH activity after 48 hrs by Malstat reagent based […] method; format: functional; conditions: 3D7, 48 h
Method in brief: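 Unsynchronized P. falciparum 3D7 at 0.5% parasitemia and 1% hematocrit in RPMI with 3% Albumax II. Exposed to 100, 25, 6.25 and 1.56 µg/mL for 48 h at 37 °C under 90% N2/5% CO2/5% O2. After three freeze-thaw cycles, LDH measured with Malstat and NBT/PES, 1 h in the dark, read at 650 nm. IC50 by Probit; triplicate, ≥2 experiments.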

T47D = test: Growth inhibition of human T47D cells at 10 uM incubated for 48 hrs by sulforhodamine B assay; format: functional, cell-based
Method in brief: (§1)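 NCI-60 single-dose screen at 10 µM for 48 h. Cells were grown in RPMI-1640 with 5% FBS and 2 mM L-glutamine and preincubated 24 h before compound. Time-zero plates were TCA-fixed at compound addition. After exposure, cells were TCA-fixed, stained with SRB and read at 515 nm. Percentage growth was calculated against time-zero and untreated-control absorbances.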

Escherichia coli = test: Antibacterial activity against Escherichia coli ATCC 25922 after 24 hrs by resazurin dye based microdilution assay; format: functional; conditions: ATCC 25922, 24 h
Method in brief: (§2)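 MIC taken as the lowest concentration giving visible inhibition and/or by resazurin (1 mg/mL). Gentamicin was the control. Run in duplicate, repeated at least three times.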

MDA-MB-231 = test: Growth inhibition of human MDA-MB-231 cells at 10 uM incubated for 48 hrs by sulforhodamine B assay; format: functional, cell-based
Method in brief: (§3)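 NCI 60-line panel, single 10 μM dose. Cells were grown in RPMI-1640 with 5% FBS and 2 mM L-glutamine and pre-incubated 24 h before compound addition (DMSO stock). Exposure was 48 h at 37 °C, 5% CO2. Cells were fixed with cold TCA (10% final), stained with 0.4% SRB, bound dye dissolved in 10 mM Tris base, A515 read. Growth was taken relative to time-zero and untreated control plates.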

A498 = test: Growth inhibition of human A498 cells at 10 uM incubated for 48 hrs by sulforhodamine B assay; format: functional, cell-based
Method in brief: (§4)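 NCI 60-cell-line screen at a single 10 µM dose. Cells in RPMI-1640 with 5% FBS and 2 mM L-glutamine, pre-incubated 24 h, then treated for 48 h at 37 °C. TCA fixation, sulforhodamine B staining, absorbance at 515 nm. Percentage growth calculated against time-zero and untreated controls.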

Cryptococcus neoformans [1] = test: Growth inhibition of Cryptococcus neoformans ATCC 32264 at 62.5 ug/ml incubated for 48 hrs under dark condition by broth microdilution method relative to control; format: functional; conditions: ATCC 32264, 48 h, read-out: GI
Method in brief: (§5)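 CLSI M27-A3 broth microdilution in RPMI-1640, DMSO ≤1%. Inoculum 1-5 × 10^3 CFU/mL. Incubated 48 h at 30 °C, dark. % inhibition = 100 − (OD405 test − sterility control)/(OD405 growth control − sterility control), with growth and sterility control wells. Triplicate.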

PC-3 = test: Growth inhibition of human PC3 cells at 10 uM incubated for 48 hrs by sulforhodamine B assay; format: functional, cell-based; method in brief: as §3
BT-549 = test: Growth inhibition of human BT549 cells at 10 uM incubated for 48 hrs by sulforhodamine B assay; format: functional, cell-based; method in brief: as §4
Trypanosoma cruzi = test: Antitrypanosomal activity against Trypanosoma cruzi Tulahuen intracellular amastigote harboring LacZ infected in human U937 cells after 72 hrs by CPRG/Nonidet reagent based spectrophotometric method; format: functional, cell-based; conditions: U-937, 72 h
Method in brief: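 U-937 cells at 2.5 × 10^5 cells/mL in RPMI-1640 with 10% serum and 0.1 µg/mL PMA were infected with β-galactosidase-transfected Tulahuen epimastigotes at 5 parasites per cell. Infected cells were exposed to 50, 12.5, 3.125 and 0.78 µg/mL for 72 h. CPRG (100 uM) and 0.1% Nonidet P-40 were added for 3 h, read at 570 nm. EC50 by Probit. Triplicate, at least two experiments; benznidazole as reference.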

HT-29 = test: Growth inhibition of human HT-29 cells at 10 uM incubated for 48 hrs by sulforhodamine B assay; format: functional, cell-based; method in brief: as §3
Staphylococcus aureus = test: Antibacterial activity against methicillin-sensitive Staphylococcus aureus ATCC 25923 after 24 hrs by resazurin dye based microdilution assay; format: functional; conditions: ATCC 25923, 24 h; method in brief: as §2
Candida albicans = test: Growth inhibition of Candida albicans ATCC 10231 at 62.5 ug/ml incubated for 48 hrs under dark condition by broth microdilution method relative to control; format: functional; conditions: ATCC 10231, 48 h, read-out: GI; method in brief: as §5
Pseudomonas aeruginosa = test: Antibacterial activity against Pseudomonas aeruginosa ATCC 27853 after 24 hrs by resazurin dye based microdilution assay; format: functional; conditions: ATCC 27853, 24 h; method in brief: as §2
Leishmania panamensis = test: Antileshmanial activity against EpiR/GFP fused Leishmania panamensis MHOM/CO/87/UA140 intracellular amastigotes infected in human […] cells after 72 hrs by flow cytometric method; format: functional, cell-based; conditions: MHOM/CO/87/UA140, 72 h
Method in brief: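 PMA-treated U-937 cells (3 × 10^5 cells/mL) infected with stationary-phase GFP L. panamensis promastigotes (15:1), 3 h at 34 °C, then washed. After 24 h, compounds added at 50, 12.5, 3.125 and 0.78 µg/mL for 72 h at 37 °C. EC50 by Probit; triplicate, two experiments.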

UACC-62 = test: Growth inhibition of human UACC62 cells at 10 uM incubated for 48 hrs by sulforhodamine B assay; format: functional, cell-based; method in brief: as §1
SF-268 = test: Growth inhibition of human SF268 cells at 10 uM incubated for 48 hrs by sulforhodamine B assay; format: functional, cell-based; method in brief: as §3
MCF7 = test: Growth inhibition of human MCF7 cells at 10 uM incubated for 48 hrs by sulforhodamine B assay; format: functional, cell-based; method in brief: as §3
HL-60(TB) = test: Growth inhibition of human HL-60(TB) cells at 10 uM incubated for 48 hrs by sulforhodamine B assay; format: functional, cell-based
Method in brief: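 NCI 60-line single-dose screen at 10 μM, 48 h. Cells in RPMI-1640 with 5% FBS and 2 mM L-glutamine at 37 °C, 5% CO2. Growth measured by TCA fixation and SRB staining (515 nm), relative to time-zero and untreated control wells.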

RXF 393 = test: Growth inhibition of human RXF393 cells at 10 uM incubated for 48 hrs by sulforhodamine B assay; format: functional, cell-based; method in brief: as §3
OVCAR-5 = test: Growth inhibition of human OVCAR5 cells at 10 uM incubated for 48 hrs by sulforhodamine B assay; format: functional, cell-based; method in brief: as §3
DU-145 = test: Growth inhibition of human DU145 cells at 10 uM incubated for 48 hrs by sulforhodamine B assay; format: functional, cell-based; method in brief: as §4
NCI-H226 = test: Growth inhibition of human NCI-H226 cells at 10 uM incubated for 48 hrs by sulforhodamine B assay; format: functional, cell-based; method in brief: as §3
786-0 = test: Growth inhibition of human 786-0 cells at 10 uM incubated for 48 hrs by sulforhodamine B assay; format: functional, cell-based; method in brief: as §4
Cryptococcus neoformans [2] = test: Growth inhibition of Cryptococcus neoformans ATCC 32264 at 250 ug/ml incubated for 48 hrs under dark condition by broth microdilution method relative to control; format: functional; conditions: ATCC 32264, 48 h, read-out: GI; method in brief: as §5
CAKI-1 = test: Growth inhibition of human Caki1 cells at 10 uM incubated for 48 hrs by sulforhodamine B assay; format: functional, cell-based; method in brief: as §4

Row | Structure (SMILES) | EC50 (Plasmodium falciparum) [mg/L] | growth inhibition (GI) (T47D) | MIC (Escherichia coli) [mg/L] | growth inhibition (GI) (MDA-MB-231) | growth inhibition (GI) (A498) | inhibition of growth at 62.5 µg/mL (Cryptococcus neoformans [1]) [%] | growth inhibition (GI) (PC-3) | growth inhibition (GI) (BT-549) | EC50 (Trypanosoma cruzi) [mg/L] | growth inhibition (GI) (HT-29) | MIC (Staphylococcus aureus) [mg/L] | inhibition of growth at 62.5 µg/mL (Candida albicans) [%] | MIC (Pseudomonas aeruginosa) [mg/L] | EC50 (Leishmania panamensis) [mg/L] | growth inhibition (GI) (UACC-62) | growth inhibition (GI) (SF-268) | growth inhibition (GI) (MCF7) | growth inhibition (GI) (HL-60(TB)) | growth inhibition (GI) (RXF 393) | inhibition of growth at 250 µg/mL (Cryptococcus neoformans [2]) [%] | also measured
1 | COc1ccc(C(=O)/C=C/c2cccc(Nc3ccnc4cc(Cl)ccc34)c2)cc1 | 10.5 (≈ 25.4 µM) | Active | > 1000 | Active | Active | 13.9 | Active | Active | 3.29 (≈ 7.93 µM) | Active | > 1000 | 41.1 | > 1000 | 2.65 (≈ 6.39 µM) | Active | Active | Active | Active | Active | 46.1 | growth inhibition (GI) (OVCAR-5): Active; growth inhibition (GI) (DU-145): Active; growth inhibition (GI) (NCI-H226): Active; growth inhibition (GI) (786-0): Active
2 | COc1cc(C(=O)/C=C/c2cccc(Nc3ccnc4cc(Cl)ccc34)c2)cc(OC)c1OC | 14.1 (≈ 29.7 µM) | Active | > 1000 | Active | Active | 6.09 | Active | Active | 1.09 (≈ 2.3 µM) | Active | > 1000 | 7.6 | > 1000 | 5.92 (≈ 12.5 µM) | Active | Active | Active | Active | Active | 7.12 | growth inhibition (GI) (OVCAR-5): Active; growth inhibition (GI) (DU-145): Active; growth inhibition (GI) (NCI-H226): Active; growth inhibition (GI) (786-0): Active
3 | O=CN1N=C(c2ccc(Cl)cc2)CC1c1cccc(Nc2ccnc3cc(Cl)ccc23)c1 (stereo not given) | 24.7 (≈ 53.6 µM) | Active | > 1000 | Active | Active | 59.7 | Active | Active | 0.7 (≈ 1.52 µM) | Active | > 1000 | 28.2 | > 1000 | 281 (≈ 609 µM) | Active | Active | Active | Active | Active | 79.9 | growth inhibition (GI) (OVCAR-5): Active; growth inhibition (GI) (DU-145): Active; growth inhibition (GI) (NCI-H226): Active; growth inhibition (GI) (786-0): Active
4 | COc1ccc(C2=NN(c3ccc(Cl)cc3)C(c3cccc(Nc4ccnc5cc(Cl)ccc45)c3)C2)cc1 (stereo not given) | 44.6 (≈ 82.6 µM) | inactive | > 1000 | inactive | inactive | 14.1 | inactive | inactive | 44.6 (≈ 82.6 µM) | inactive | > 1000 | 5.46 | > 1000 | 27.7 (≈ 51.4 µM) | inactive | inactive | inactive | inactive | inactive | 58.2 | growth inhibition (GI) (OVCAR-5): inactive; growth inhibition (GI) (DU-145): inactive; growth inhibition (GI) (NCI-H226): inactive; growth inhibition (GI) (786-0): inactive; growth inhibition (GI) (CAKI-1): inactive
5 | COc1ccc(C2=NN(c3ccccc3)C(c3cccc(Nc4ccnc5cc(Cl)ccc45)c3)C2)cc1 (stereo not given) | 13.7 (≈ 27 µM) | inactive | > 1000 | inactive | inactive | 10.6 | inactive | inactive | 86.8 (≈ 172 µM) | inactive | > 1000 | 17.3 | > 1000 | 6.93 (≈ 13.7 µM) | inactive | inactive | inactive | inactive | inactive | 32.2 | growth inhibition (GI) (OVCAR-5): inactive; growth inhibition (GI) (DU-145): inactive; growth inhibition (GI) (NCI-H226): inactive; growth inhibition (GI) (786-0): inactive; growth inhibition (GI) (CAKI-1): inactive
6 | COc1ccc(C2=NN(C=O)C(c3cccc(Nc4ccnc5cc(Cl)ccc45)c3)C2)cc1 (stereo not given) | 16.1 (≈ 35.3 µM) | Active | > 1000 | Active | Active | 43.5 | Active | Active | > 0.15 | Active | > 1000 | 20.1 | > 1000 | 33.1 (≈ 72.5 µM) | Active | Active | Active | Active | Active | 55.4 | growth inhibition (GI) (OVCAR-5): Active; growth inhibition (GI) (DU-145): Active; growth inhibition (GI) (NCI-H226): Active; growth inhibition (GI) (786-0): Active
7 | O=Cc1cccc(Nc2ccnc3cc(Cl)ccc23)c1 | 14.2 (≈ 50.1 µM) | – | 62.5 (≈ 221 µM) | – | – | 19.6 | – | – | 1.15 (≈ 4.07 µM) | – | 62.5 (≈ 221 µM) | 19.6 | > 1000 | 0.96 (≈ 3.4 µM) | – | – | – | – | – | 100 | –
